Laboratory results reported in ChEMBL document CHEMBL4007469, “Design and synthesis of dalbergin analogues and evaluation of anti-osteoporotic activity” (Bioorg Med Chem Lett, 2017).
The source made the active and inactive calls. The calls are words filed in the database; no cut-off is given here.

How the values were obtained:
Mus musculus [1] = experiment: In vivo induction of osteogenesis in Balb/c mouse assessed as increase in mineral appositional rate in calvaria at 0.1 to 1 mg/kg/day, sc over calvarial surface for 5 consecutive days by fluorochromes tetracycline and calcein labeling based histomorphometric analysis; type: functional, organism-based
Summary of the method: (§1)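 Three-week-old Balb/c mice (3 per group) injected subcutaneously over the calvarial surface daily for 5 consecutive days at 0.1, 0.5, 1 and 5 mg/kg/day. Calvaria fixed in 4% formaldehyde, paraffin-embedded, H&E-stained; tetracycline and calcein (20 mg/kg each, ip) given for MAR/BFR histomorphometry; calvarial mRNA by RT-PCR. Mean ± SE, three independent experiments, versus untreated.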

Mus musculus [2] = experiment: Estrogenic effect in uterine of ovariectomized postmenopausal Balb/c mouse model assessed as luminal epithelial height at 1 mg/kg, po qd via gavage for 6 weeks (reference value: 0.55 +/- 0.03 umeter); type: ADME, organism-based; conditions: in vivo, 1008 h
Mus musculus [3] = experiment: Anti-osteoporotic activity in ovariectomized postmenopausal Balb/c mouse model assessed as increase in ALP gene expression in femur bone at 1 mg/kg, po qd via gavage for 6 weeks by RT-PCR method; type: functional, organism-based
Summary of the method: (§2)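 Eight-week-old female Balb/c mice, ovariectomized and left 6 weeks for osteopenia to develop; groups sham+vehicle, OVx+vehicle, OVx+1.0 mg/kg/day, dosed once daily by oral gavage for 6 weeks in gum acacia/distilled water vehicle. Mice kept at 21°C, 12 h light/dark, chow and water ad libitum. Femoral bone mRNA or serum measured after sacrifice; mean ± SE versus OVx group.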

Mus musculus [4] = experiment: Anti-osteoporotic activity in ovariectomized postmenopausal Balb/c mouse model assessed as increase in OCN gene expression in femur bone at 1 mg/kg, po qd via gavage for 6 weeks by RT-PCR method; type: functional, organism-based; summary of the method: as §2
Mus musculus [5] = experiment: Anti-osteoporotic activity in ovariectomized postmenopausal Balb/c mouse model assessed as decrease in TRAP mRNA expression at 1 mg/kg, po qd via gavage for 6 weeks by RT-PCR method; type: functional, organism-based; summary of the method: as §2
Mus musculus [6] = experiment: Osteogenic activity in Balb/c mouse drill-hole fracture model assessed as increase in BMP2 mRNA level at 1 mg/kg, po qd via gavage for 21 days by RT-PCR method
Mus musculus [7] = experiment: Osteogenic activity in Balb/c mouse drill-hole fracture model assessed as increase in aggrecan mRNA level at 1 mg/kg, po qd via gavage for 21 days by RT-PCR method
Mus musculus [8] = experiment: Osteogenic activity in Balb/c mouse drill-hole fracture model assessed as increase in Sox9 mRNA level at 1 mg/kg, po qd via gavage for 21 days by RT-PCR method
[9] = Induction of osteoblast differentiation in mouse calvarial cells assessed as increase in RunX2 mRNA expression at 1 pM after 24 hrs by qRT-PCR method relative to control; type: functional, Calvarial cell
Summary of the method: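 Mouse calvarial osteoblasts exposed to 1 pM for 24 h; BMP2, RunX2 and COL1 mRNA by quantitative PCR with GAPDH as internal control. Mean ± SE of three independent experiments versus untreated cells.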

Mus musculus [10] = experiment: Anti-osteoporotic activity in ovariectomized postmenopausal Balb/c mouse model assessed as vertebrae compressive strength by measuring energy at 1 mg/kg, po qd via gavage for 6 weeks by micro CT-scan analysis (reference value: 224.75 +/- 1.06 mJ); type: functional
Summary of the method: (§3)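 Female Balb/c mice, 8 weeks old, ovariectomized, 6 weeks osteopenia development, then 1.0 mg/kg/day or gum acacia vehicle by oral gavage once daily for 6 weeks (sham, OVx and treated groups). Bones collected after sacrifice for micro-CT of trabecular microarchitecture (BV/TV, Tb.N, Tb.Th, Tb.Sp, SMI) and biomechanical testing of femur and vertebrae (energy, stiffness); mean ± SE versus OVx.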

Mus musculus [11] = experiment: In vivo induction of osteogenesis in Balb/c mouse assessed as increase in Runx2 mRNA level in calvaria at 1 mg/kg/day, sc over calvarial surface for 5 consecutive days by RT-PCR method relative to control; type: functional; summary of the method: as §1
Mus musculus [12] = experiment: Anti-osteoporotic activity in ovariectomized postmenopausal Balb/c mouse model assessed as induction of femur bone marrow cell differentiation by measuring increase in ALP activity at 1 mg/kg, po qd via gavage for 6 weeks relative to control; type: functional
Summary of the method: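 Ovariectomized 8-week-old female Balb/c mice given 1.0 mg/kg/day orally by gavage for 6 weeks; bone marrow cells then cultured ex vivo. ALP activity read at 405 nm; mineralized nodules stained with Alizarin Red at day 21 of culture. Mean ± SE versus OVx group.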

[13] = Induction of osteoblast differentiation in mouse calvarial cells assessed as increase in ALP activity using PNPP as substrate after 48 hrs; type: functional, cell-based; conditions: Calvarial cell
Mus musculus [14] = experiment: In vivo induction of osteogenesis in Balb/c mouse assessed as increase in COL1 mRNA level in calvaria at 1 mg/kg/day, sc over calvarial surface for 5 consecutive days by RT-PCR method relative to control; type: functional; summary of the method: as §1
Mus musculus [15] = experiment: Osteogenic activity in Balb/c mouse drill-hole fracture model assessed as bone volume fraction at 1 mg/kg, po qd via gavage for 21 days by micro-CT method (reference value: 32.924 +/- 3.806%)
Mus musculus [16] = experiment: In vivo induction of osteogenesis in Balb/c mouse assessed as bone formation at 5 mg/kg/day, sc over calvarial surface for 5 consecutive days by hematoxylin and eosin staining based fluorescence microscopic method; type: functional, organism-based; summary of the method: as §1
Mus musculus [17] = experiment: Anti-osteoporotic activity in ovariectomized postmenopausal Balb/c mouse model assessed as micro-artchitectural parameter in vertebrae by measuring bone volume fraction at 1 mg/kg, po qd via gavage for 6 weeks by micro CT-scan analysis (reference value: 13.92 +/-1.66%); type: functional; summary of the method: as §3
Mus musculus [18] = experiment: Anti-osteoporotic activity in ovariectomized postmenopausal Balb/c mouse model assessed as femur bone breaking strength by measuring stiffness at 1 mg/kg, po qd via gavage for 6 weeks by micro CT-scan analysis (reference value: 34.3 +/- 1.84 N/mm); type: functional; summary of the method: as §3
[19] = Induction of osteoblast differentiation in mouse calvarial cells assessed as compound concentration required for maximum increase in ALP activity using PNPP as substrate after 48 hrs; type: functional, Calvarial cell
Mus musculus [20] = experiment: Anti-osteoporotic activity in ovariectomized postmenopausal Balb/c mouse model assessed as improvement in micro-artchitectural parameter in vertebrae by measuring structural model index at 1 mg/kg, po qd via gavage for 6 weeks by micro CT-scan analysis (reference value: 1.78 +/- 0.08); type: functional; summary of the method: as §3
Mus musculus [21] = experiment: Anti-osteoporotic activity in ovariectomized postmenopausal Balb/c mouse model assessed as improvement in micro-artchitectural parameter in tibia by measuring trabecular number at 1 mg/kg, po qd via gavage for 6 weeks by micro CT-scan analysis (reference value: 1.49 +/- 0.25 /millimeter); type: functional; summary of the method: as §3
Mus musculus [22] = experiment: Anti-osteoporotic activity in ovariectomized postmenopausal Balb/c mouse model assessed as decrease in RANK mRNA expression at 1 mg/kg, po qd via gavage for 6 weeks by RT-PCR method; type: functional, organism-based; summary of the method: as §2
Mus musculus [23] = experiment: Anti-osteoporotic activity in ovariectomized postmenopausal Balb/c mouse model assessed as mineral apposition rate at 1 mg/kg, po qd via gavage for 6 weeks by fluorochromes tetracycline and calcein labeling based histomorphometric analysis (reference value: 0.099 +/- 0.01 umeter/day); type: functional

For `COc1cc2oc(=O)cc(-c3ccccc3)c2cc1OCCCCCN1CCN(C)CC1`, the Activity (Mus musculus [1]) was “Active”, the Activity (Mus musculus [2]) was 0.66 um and the Activity (Mus musculus [3]) was “Active”. The Activity (Mus musculus [4]) was “Active”, the Activity (Mus musculus [5]) was “Active” and the Activity (Mus musculus [6]) was “Active”. The Activity (Mus musculus [7]) was “Active”, the Activity (Mus musculus [8]) was “Active” and the “fold change (FC)” value [9] was 2. The Activity (Mus musculus [10]) was 262.55 mJ, the “fold change (FC)” value (Mus musculus [11]) was 4 and the “fold change (FC)” value (Mus musculus [12]) was 2. For the same compound, the EC50 [13] was 2300 nM, the “fold change (FC)” value (Mus musculus [14]) was 4 and the Activity (Mus musculus [15]) was 44.359%. The Activity (Mus musculus [16]) was “inactive”, the Activity (Mus musculus [17]) was 23.43% and the Activity (Mus musculus [18]) was 53.55 N/mm. For the same compound, the “Concentration giving maximal ALP increase” value [19] was 1 pM, the Activity_index (Mus musculus [20]) was 1.07 and the Activity (Mus musculus [21]) was 2.7 /millimeter. The Activity (Mus musculus [22]) was “Active” and the Activity (Mus musculus [23]) was 0.177 micrometer/day.
